CDK5 inh – blocks human CDK5/p35 kinase activity; Q00535+Q15078; Recombinant CDK5/p35, ADP-Glo luminescence, 60 min; AID 488839; 330,000 tested, 0.01% active; inhibition, % at 10 µM;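 active = highest replicate inhibition of at least 50% and at least 75% of replicates reaching 50%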;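 note: plate controls were DMSO neutral control for no effect and GW8510 at 10 µM for full effect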
Target sequence (Q00535 whole entry, looked up): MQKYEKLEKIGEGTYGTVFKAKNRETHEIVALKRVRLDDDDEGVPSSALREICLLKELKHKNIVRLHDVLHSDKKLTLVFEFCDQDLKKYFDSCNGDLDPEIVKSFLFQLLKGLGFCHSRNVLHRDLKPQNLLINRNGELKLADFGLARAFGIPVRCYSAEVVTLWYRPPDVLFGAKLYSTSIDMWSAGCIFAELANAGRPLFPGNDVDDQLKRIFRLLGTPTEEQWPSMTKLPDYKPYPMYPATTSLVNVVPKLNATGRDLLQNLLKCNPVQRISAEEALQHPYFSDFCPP
Target sequence (Q15078 whole entry, looked up): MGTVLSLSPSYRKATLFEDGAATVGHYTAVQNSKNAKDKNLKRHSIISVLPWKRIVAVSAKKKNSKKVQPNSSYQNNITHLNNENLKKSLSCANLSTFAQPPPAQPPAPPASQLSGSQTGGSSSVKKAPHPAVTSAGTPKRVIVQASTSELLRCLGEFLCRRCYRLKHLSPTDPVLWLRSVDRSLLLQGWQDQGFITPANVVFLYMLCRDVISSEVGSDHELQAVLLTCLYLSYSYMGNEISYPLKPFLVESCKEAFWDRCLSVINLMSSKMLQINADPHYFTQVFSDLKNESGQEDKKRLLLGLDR
Statin myotox sup – suppressors of simvastatin-induced myotoxicity in C2C12 myotubes. rescue of ATP level, % at 7.49 µM. ATP luminescence, 48 h; scaled: DMSO 0, geranylgeraniol control 100. AID 602340. 330,000 tested, 0.78% active;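 active = mean ATP rescue above about 67%, or every replicate alone reaching that limit, limit read from the data, passing the limit was not always enough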;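 note: myotubes were challenged with 10 µM simvastatin during compound exposure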
CAL PDZ FP-1 – blocks peptide binding to human CAL PDZ domain. inhibition, % at 20 µM. Q9HD26. purified CAL PDZ, TMR-peptide fluorescence polarization, 1 h. AID 504414. 330,000 tested, 0.02% active;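 active = highest replicate inhibition of at least 40%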;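 note: plate controls were DMSO neutral control wells for no effect and unlabeled competitor peptide control wells for full effect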
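Control set: unlabelled peptide and DMSO controls / Material: purified CerCALP PDZ construct / Timing: 1 h incubation at room temperature before polarization reading / Doses: 20 µM, one dose / Detection: fluorescence polarization (mP)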
dFosB activator – mouse delta FosB homodimer activation; purified delta FosB, TAMRA-CDK5 oligo fluorescence polarization; percent of positive-control signal above neutral wells; activation, % at 25 µM; 340,000 tested, 0.99% active; AID 493131; P13346;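 active = mean activation above about 17%, with every replicate also reaching it, limit read from the data, passing the limit was not always enough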
CAL PDZ FP-2 – blocks peptide binding to the human CAL PDZ domain; 300,000 tested, 0.92% active; Q9HD26; inhibition, % at 24.9 µM; AID 602252; purified CAL PDZ, TMR-peptide fluorescence polarization, 1 h;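 active = mean inhibition of at least 30% with at least half of replicates also reaching 30%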;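 note: 0% = DMSO neutral control and 100% = excess unlabeled competitor peptide PRC23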
S100A4 MyoIIA – inhibitors of human S100A4 binding to myosin IIA peptide. P26447. S100A4/TAMRA-MyoIIA peptide fluorescence polarization. inhibition, % at 10.7 µM. 360,000 tested, 0.14% active. AID 652163;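 active = mean inhibition of at least 70% across replicates, with every replicate also reaching that level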
Target sequence (P26447 whole entry, looked up): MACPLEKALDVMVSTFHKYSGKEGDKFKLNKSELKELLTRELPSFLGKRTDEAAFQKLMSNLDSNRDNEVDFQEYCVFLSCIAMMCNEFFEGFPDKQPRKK
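Compound dosing: one dose per compound; test system: human S100A4 monomer with TAMRA-labelled myosin IIA peptide; probe or stimulus: TAMRA-labelled myosin IIA heavy-chain peptide probe, 5 nM; medium: HEPES buffer with Ca2+, pH 7.2; schedule: 5 min incubation before reading; benchmarks: neutral control DMSO, positive control TFP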
Numbers without * were called inactive; ? = inconclusive; / = no result shown. The list is not random: actives were taken first. Their share in the collection is about 2%.

SMILES | CDK5 inh | Statin myotox sup | CAL PDZ FP-1 | dFosB activator | CAL PDZ FP-2 | S100A4 MyoIIA
Cc1ccccc1NC(=O)Cn1nc(C)c2ccccc2c1=O | 3.1 | 50.1 | -0.4 | 4.8 | 34.5* | -6.0
Oc1ccc(C=NNC(=S)Nc2ccccc2)nc1 | / | / | / | / | / | -0.8
Cc1cccc(S(=O)(=O)N[C@@H]2CC[C@@H](CCNC(=O)Nc3cc(F)ccc3F)O[C@@H]2CO)c1 | / | -22.2 | / | / | / | -0.7
CCOC(=O)NC(=O)COC(=O)CCCSc1nc2ccccc2s1 | 0.1 | / | 70.9* | -8.0 | -1.1 | -1.2
CCNc1nc(OC)nc(SCC(N)=O)n1 | 1.2 | 69.1* | 0.0 | -5.0 | -8.9 | /
O=C(c1cc(Cl)c(=O)n(Cc2ccccc2)c1)N1CCOCC1 | 0.2 | / | -0.8 | -3.2 | 1.2 | /
Cc1ccc(S(=O)(=O)Nc2ccc3c(c2)CC(=O)N([C@@H](C)CO)C[C@H](C)[C@@H](CN(C)Cc2ccc(Cl)c(Cl)c2)O3)cc1 | / | 71.5* | / | / | / | -13.3
CCCCc1nc2cc(C(=O)N(C)C(C)c3ccccn3)ccc2o1 (stereo unspecified) | 0.6 | -1.7 | 0.5 | -0.3 | 14.2 | -0.3
CCCN(C(=O)Cn1nc(C)c([N+](=O)[O-])c1C)c1c(N)n(Cc2ccccc2)c(=O)[nH]c1=O | -0.1 | -12.7 | 0.2 | 18.1* | / | 5.9
Cc1cccc(Oc2ccc(NS(=O)(=O)c3ccc(C)c(C(=O)O)c3)cc2)c1 | -0.6 | 4.3 | 0.4 | 4.8 | -1.2 | -8.5
Cc1ccccc1N1CCN(Cc2nc(Cc3ccccc3)no2)CC1 | -1.5 | / | -0.1 | -5.2 | -3.4 | 3.2
O=C(c1nc2ccc(Cl)cn2c1CN1CCC(CO)CC1)N1CCc2ccccc2C1 | -0.5 | 13.9 | -0.1 | -11.6 | 38.0* | -0.6
C[C@H]1CN([C@@H](C)CO)C(=O)Cc2cc(NC(=O)Cc3ccccc3)ccc2O[C@@H]1CN(C)C(=O)Nc1ccccc1 | / | -8.8 | / | / | / | -3.3
CCCOc1ccc(C2c3c(oc4cc(C)c(C)cc4c3=O)C(=O)N2CCCN(C)C)cc1OCC (stereo unspecified) | -1.3 | -9.9 | -0.1 | 14.5 | 1.8 | -0.5
COc1cccc(C(=O)N[C@@H](Cc2cccnc2)C(=O)N2CCC[C@H]2C(=O)NCCc2ccccc2Cl)c1 | / | / | / | / | / | -1.2
Cc1ccc(C(=O)NC2CCCN(c3ccc(C(F)(F)F)cn3)C2)cn1 (stereo unspecified) | 1.8 | -6.1 | 0.2 | -8.1 | 44.9* | -2.9
C/C=C/c1ccccc1[C@H]1[C@@H](CO)N(C(=O)Nc2ccccc2F)[C@H]1C#N | / | / | / | / | / | -11.0
O=[N+]([O-])c1ccc(Sc2cccc3cccnc23)c([N+](=O)[O-])c1 | -0.1 | 73.3* | -1.7 | -10.6 | / | -3.6
O=C1CCCC2=C1C(c1ccco1)Nc1ccc3ccccc3c12 (stereo unspecified) | 2.5 | 94.9* | 0.3 | -11.3 | -2.5 | /
O=C(Nc1ccc(F)cc1F)c1ccc(S(=O)(=O)N2CCCCC2)cc1 | 1.3 | -2.9 | 0.4 | -8.3 | 33.5* | -2.9
Cc1ccc(O)c(C2=NNC(c3ccc(Cl)cc3)C2)c1 (stereo unspecified) | 0.5 | / | -2.8 | -9.8 | -0.1 | 0.5
COc1ccc(S(=O)(=O)Nc2ccc3c(c2)C(=O)N([C@H](C)CO)C[C@@H](C)[C@H](CN(C)S(=O)(=O)c2ccc(F)cc2)OCCCC[C@H](C)O3)cc1 | / | 158.6* | / | / | / | -9.5
O=C(Cn1nc(Cc2cccnc2)c2ccccc2c1=O)Nc1cc(F)ccc1F | 0.4 | 6.5 | -1.1 | -7.5 | 65.8* | 2.8
CCn1ncc(Br)c1C(=O)Nc1cc(C)on1 | -2.4 | 2.0 | -1.3 | -0.5 | 41.4* | -0.8
CCN(C(=O)c1ccc(NC(=O)c2ccco2)cc1)c1ccccc1 | -0.8 | -23.2 | -1.0 | -3.5 | 56.7* | -0.6
SMILES | CDK5 inh | Statin myotox sup | CAL PDZ FP-1 | dFosB activator | CAL PDZ FP-2 | S100A4 MyoIIA
O=C(C1CCCCC1)N1CC(=O)N2[C@H](CO)[C@H](c3ccc(-c4ccccc4F)cc3)[C@@H]2C1 | / | / | / | / | / | -5.5
CCN1CCN(C(c2cccnc2)c2c(NC(=O)c3ccco3)sc(C)c2C)CC1 (stereo unspecified) | 1.3 | -7.7 | 0.1 | -7.4 | 46.0* | -3.9
O=C(c1cccc2ccccc12)N1CCN(c2ccc([N+](=O)[O-])c(NCc3ccco3)c2)CC1 | -0.7 | / | 0.1 | -0.4 | -3.4 | -2.6
COc1ccc(OCc2nnc(SCC(=O)Nc3ccccc3C#N)o2)cc1 | 2.0 | -5.6 | 0.4 | -5.4 | 53.8* | 3.1
Cc1ccc(NC(=O)/C(C#N)=C/c2cn(CC(=O)NCc3ccco3)c3ccccc23)cc1C | -0.7 | / | / | 60.3* | -8.1 | -4.9
COC(=O)C[C@@H]1CC[C@H]2[C@H](COc3ccc(NS(=O)(=O)c4ccc(C)cc4)cc3C(=O)N2C)O1 | / | 10.0 | / | / | / | 101.4*
N/C(CC(=O)Nc1ccc(F)cc1)=N\O | -0.1 | / | 0.3 | 4.3 | -3.1 | -1.6
O=C(NC(=S)Nn1cnnc1)c1ccccc1 | 2.0 | -4.7 | -0.2 | -1.8 | -5.1 | 2.6
CC(=O)c1ccc(S(=O)(=O)Nc2cc3c(cc2C(C)=O)OCO3)cc1 | 0.9 | -4.9 | 0.5 | 4.3 | -3.3 | -3.3
Nc1cc(=O)[nH]c(SCC(=O)N2N=C(c3ccc4ccccc4c3)CC2c2ccccc2)n1 (stereo unspecified) | -2.4 | 12.5 | -0.2 | 9.5 | 32.5* | 0.8
CCC(=O)Nc1ccc2c(c1)C(=O)N(C)[C@@H]1CC[C@H](CC(=O)Nc3cccc(OC)c3)O[C@H]1CO2 | / | -24.7 | / | / | / | 5.9
Cc1ncc(C(O)c2ccc(N(C)C)cc2)n1Cc1ccccc1 (stereo unspecified) | / | -9.1 | / | / | / | -6.9
C[C@@H]1CN([C@H](C)CO)C(=O)c2cc(NC(=O)C3CCCCC3)ccc2O[C@H]1CN(C)S(=O)(=O)c1ccc(F)cc1 | / | -9.9 | / | / | / | -6.9
O=C1CC(c2ccccc2)=C(c2ccccc2)C1 | 0.3 | -0.8 | 50.2* | -6.8 | -4.1 | -2.8
CCCCN(C)CCNC(=S)Nc1ccc2nc(N3CCN(CC)CC3)cc(C)c2c1 | 1.9 | -21.4 | 0.0 | ? | -1.7 | 3.9
COc1ccccc1NC(=O)N[C@H]1C=C[C@H](CC(=O)N2CCC(Cc3ccccc3)CC2)O[C@@H]1CO | / | -8.8 | / | / | / | 103.5*
CCCCCCCCCCCCCCCC(=O)Nc1ccn(C2OC(CO)C(O)C2O)c(=O)n1 (stereo unspecified) | 1.1 | / | 0.2 | -13.2 | -2.1 | -3.5
CCCCCn1nc(C(=O)N(CC(C)C)c2c(N)n(CCCC)c(=O)[nH]c2=O)c2ccccc2c1=O | -0.1 | -16.7 | -2.1 | -6.5 | 10.9 | 0.8
Cc1ccc(O)c(NC(=O)c2cc(-c3ccc(F)cc3)on2)c1 | -1.2 | 27.3 | 0.4 | 2.4 | -1.4 | 4.6
CCOC(=O)Nc1ccc2nc(N3CCCCCC3)sc2c1 | 0.8 | -187.7 | -0.7 | -10.9 | 4.5 | -1.6
Cc1ccc2c(c1)N(CC(=O)NCCCN1CCN(C)CC1)C(=O)CO2 | 0.8 | -37.8 | 0.1 | 0.4 | 64.3* | 0.8
COc1ccc(NC(=O)CN2C(=O)c3ccccc3S2(=O)=O)cc1S(=O)(=O)N1CCOCC1 | -1.8 | 1.2 | -3.4 | -13.0 | -2.8 | 3.9
CCc1ccc(OCC(=O)NNC(=O)c2cc3ccccc3o2)cc1 | -0.6 | 81.0* | -0.6 | -3.4 | -6.7 | -2.0
C[C@H]1CN([C@@H](C)CO)C(=O)c2cccc(NC(=O)Nc3ccc4c(c3)OCO4)c2O[C@@H]1CN(C)CC1CCCCC1 | / | 86.1* | / | / | / | 5.3

Screening data deposited in PubChem BioAssay by Broad Institute.
